From ChEMBL document CHEMBL3997768, “The synthesis and antistaphylococcal activity of dehydroabietic acid derivatives: modifications at C12 and C7” (2017)
In brackets after ≈: the same amount, converted by molar mass. Activity calls are given as the source filed them. The rule behind the calls is not given here.

What was measured:
Assay type in all cases: functional
Escherichia coli = assay: Antibacterial activity against Escherichia coli AB1157 at 50 ug/ml after 18 hrs by two fold serial dilution method
How it was run: (§1)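 Strains were grown overnight at 37 °C in TSB without antibiotic, diluted 1000-fold, and grown 2–3 h to A600 0.6. They were then diluted 1:400 in fresh TSB. Compounds in DMSO were two-fold serially diluted to a final 0.39–50 and mixed with an equal volume of bacteria. A600 was read after 18 h. MIC is the lowest concentration inhibiting growth. Triplicate; vancomycin and tetracycline were positive controls.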

Staphylococcus aureus [1] = assay: Antibacterial activity against Staphylococcus aureus Newman after 18 hrs by two fold serial dilution method; how it was run: as §1
Staphylococcus aureus [2] = assay: Antibacterial activity against aminoglycosides/tetracycline-resistant Staphylococcus aureus NRS-1 after 18 hrs by two fold serial dilution method; conditions: NRS-1, 18 h
How it was run: (§2)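 Strains grown overnight at 37 °C in TSB without antibiotic. Cultures were diluted 1000-fold, grown at 37 °C for 2–3 h to A600 0.6, then diluted 1:400 in fresh TSB. Equal volumes of bacteria and two-fold serial DMSO dilutions (final 0.39–50) were mixed. A600 was read after 18 h. MIC was the lowest concentration inhibiting growth. Run in triplicate, with vancomycin and tetracycline controls.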

Staphylococcus aureus [3] = assay: Antibacterial activity against erythromycin-resistant Staphylococcus aureus NRS-70 after 18 hrs by two fold serial dilution method; conditions: NRS-70, 18 h; how it was run: as §2
Staphylococcus aureus [4] = assay: Antibacterial activity against linezolid-resistant Staphylococcus aureus NRS-271 containing phage type E-MRSA after 18 hrs by two fold serial dilution method; conditions: NRS-271, 18 h; how it was run: as §2
Staphylococcus aureus [5] = assay: Antibacterial activity against gentamicin-resistant Staphylococcus aureus NRS-108 after 18 hrs by two fold serial dilution method; conditions: NRS-108, 18 h; how it was run: as §2
Staphylococcus aureus [6] = assay: Antibacterial activity against oxacillin/tetracycline-resistant Staphylococcus aureus NRS-100 after 18 hrs by two fold serial dilution method; conditions: NRS-100, 18 h; how it was run: as §2

SMILES	MIC (Staphylococcus aureus [1])	Activity (Escherichia coli)	MIC (Staphylococcus aureus [2])	MIC (Staphylococcus aureus [3])	MIC (Staphylococcus aureus [4])	MIC (Staphylococcus aureus [5])	MIC (Staphylococcus aureus [6])
CN(C)[C@@H]1C(O)=C(C(N)=O)C(=O)[C@@]2(O)C(O)=C3C(=O)c4c(O)cccc4[C@@](C)(O)[C@H]3C[C@@H]12 [TETRACYCLINE]	< 2.16 µM		> 56.2 µM	< 7.04 µM	< 7.04 µM	< 7.04 µM	< 7.04 µM
CC(C)c1cc2c(cc1Br)[C@@]1(C)CCC[C@@](C)(C(=O)O)[C@@H]1C/C2=N\OCCCNC(=O)c1cc(Br)cs1	1.91 to 3.82 µM (≈ 1.25 to 2.5 µg/mL)	inactive	4.78 to 9.55 µM (≈ 3.13 to 6.25 µg/mL)	1.91 to 2.38 µM (≈ 1.25 to 1.56 µg/mL)	2.38 to 3.82 µM (≈ 1.56 to 2.5 µg/mL)	2.38 to 3.82 µM (≈ 1.56 to 2.5 µg/mL)	4.78 µM (≈ 3.13 µg/mL)
CC(C)c1cc2c(cc1Br)[C@@]1(C)CCC[C@@](C)(C(=O)O)[C@@H]1C/C2=N\OCCCNC(=O)c1ccc(C(F)(F)F)cc1	1.96 to 3.92 µM (≈ 1.25 to 2.5 µg/mL)	inactive	9.8 to 19.6 µM (≈ 6.25 to 12.5 µg/mL)	1.96 to 2.45 µM (≈ 1.25 to 1.56 µg/mL)	2.45 to 3.92 µM (≈ 1.56 to 2.5 µg/mL)	2.45 to 3.92 µM (≈ 1.56 to 2.5 µg/mL)	4.91 µM (≈ 3.13 µg/mL)
CC(C)c1cc2c(cc1Br)[C@@]1(C)CCC[C@@](C)(C(=O)O)[C@@H]1C/C2=N\OCCNC(=O)c1ccc(Br)s1	3.9 µM (≈ 2.5 µg/mL)	inactive	4.89 to 9.76 µM (≈ 3.13 to 6.25 µg/mL)	2.44 to 3.9 µM (≈ 1.56 to 2.5 µg/mL)	2.44 to 3.9 µM (≈ 1.56 to 2.5 µg/mL)	2.44 to 3.9 µM (≈ 1.56 to 2.5 µg/mL)	4.89 µM (≈ 3.13 µg/mL)
CC(C)c1cc2c(cc1Br)[C@@]1(C)CCC[C@@](C)(C(=O)O)[C@@H]1C/C2=N\OCCCNC(=O)C(C)(C)C	72.8 to 91 µM (≈ 40 to 50 µg/mL)	inactive					
CC(C)c1ccc2c(c1)CC[C@H]1[C@](C)(C(=O)O)CCC[C@]21C [DEHYDROABIETIC ACID]	41.6 to 66.6 µM (≈ 12.5 to 20 µg/mL)	inactive					
CC(C)c1cc2c(cc1Br)[C@@]1(C)CCC[C@@](C)(C(=O)O)[C@@H]1C/C2=N\OCCCNC(=O)c1cccs1	> 86.9 µM	inactive					
CC(C)c1cc2c(cc1Br)[C@@]1(C)CCC[C@@](C)(C(=O)O)[C@@H]1C/C2=N\OCCCN	> 107 µM	inactive					
CC(C)c1cc2c(cc1Br)[C@@]1(C)CCC[C@@](C)(C(=O)O)[C@@H]1C/C2=N\OCCNC(=O)c1ccsc1	> 89 µM	inactive					
CN[C@H](CC(C)C)C(=O)N[C@H]1C(=O)N[C@@H](CC(N)=O)C(=O)N[C@H]2C(=O)N[C@H]3C(=O)N[C@H](C(=O)N[C@H](C(=O)O)c4cc(O)cc(O)c4-c4cc3ccc4O)[C@H](O)c3ccc(c(Cl)c3)Oc3cc2cc(c3O[C@@H]2O[C@H](CO)[C@@H](O)[C@H](O)[C@H]2O[C@H]2C[C@](C)(N)[C@H](O)[C@H](C)O2)Oc2ccc(cc2Cl)[C@H]1O [VANCOMYCIN]	< 1.73 µM		1.72 to 3.45 µM (≈ 2.49 to 5 µg/mL)	< 1.72 µM	< 1.72 µM	< 1.72 µM	0.86 to 1.72 µM (≈ 1.25 to 2.49 µg/mL)
COc1ccc(C(=O)NCCO/N=C2\C[C@H]3[C@](C)(C(=O)O)CCC[C@]3(C)c3cc(Br)c(C(C)C)cc32)cc1	25.6 to 34.2 µM (≈ 15 to 20 µg/mL)	inactive					
CC(C)c1cc2c(cc1Br)[C@@]1(C)CCC[C@@](C)(C(=O)O)[C@@H]1C/C2=N\OCCN	> 111 µM	inactive					
CC(C)c1cc2c(cc1Br)[C@@]1(C)CCC[C@@](C)(C(=O)O)[C@@H]1C/C2=N\OCCNC(=O)c1ccccn1	26.9 to 35.9 µM (≈ 15 to 20 µg/mL)	inactive					
CC(C)c1cc2c(cc1Br)[C@@]1(C)CCC[C@@](C)(C(=O)O)[C@@H]1C/C2=N\OCCCNC(=O)c1cc2ccccc2[nH]1	> 41.1 µM	inactive					
CC(C)c1cc2c(cc1Br)[C@@]1(C)CCC[C@@](C)(C(=O)O)[C@@H]1C/C2=N\OCCNC(=O)c1ccco1	36.7 to 45.8 µM (≈ 20 to 25 µg/mL)	inactive					
CC(=O)NCCO/N=C1\C[C@H]2[C@](C)(C(=O)O)CCC[C@]2(C)c2cc(Br)c(C(C)C)cc21	> 101 µM	inactive					
CC(C)c1cc2c(cc1Br)[C@@]1(C)CCC[C@@](C)(C(=O)O)[C@@H]1C/C2=N\OCCCNC(=O)C1CC1	56.2 to 75 µM (≈ 30 to 40 µg/mL)	inactive					
CC(C)C(=O)NCCO/N=C1\C[C@H]2[C@](C)(C(=O)O)CCC[C@]2(C)c2cc(Br)c(C(C)C)cc21	76.7 to 95.9 µM (≈ 40 to 50 µg/mL)	inactive					
CC(C)c1cc2c(cc1Br)[C@@]1(C)CCC[C@@](C)(C(=O)O)[C@@H]1C/C2=N\OCCNC(=O)c1cccs1	> 89 µM	inactive					
CC(C)c1cc2c(cc1Br)[C@@]1(C)CCC[C@@](C)(C(=O)O)[C@@H]1C/C2=N\OCCNC(=O)C1CC1	57.8 to 77 µM (≈ 30 to 40 µg/mL)	inactive					

More lines, main results first:

MIC (Staphylococcus aureus [1])	SMILES	Activity (Escherichia coli)	MIC (Staphylococcus aureus [2])	MIC (Staphylococcus aureus [3])	MIC (Staphylococcus aureus [4])	MIC (Staphylococcus aureus [5])	MIC (Staphylococcus aureus [6])
6.36 to 8.48 µM (≈ 3.75 to 5 µg/mL)	Cc1ccc(C(=O)NCCCO/N=C2\C[C@H]3[C@](C)(C(=O)O)CCC[C@]3(C)c3cc(Br)c(C(C)C)cc32)s1	inactive					
5.81 to 7.75 µM (≈ 3.75 to 5 µg/mL)	CC(C)c1cc2c(cc1Br)[C@@]1(C)CCC[C@@](C)(C(=O)O)[C@@H]1C/C2=N\OCCNC(=O)c1c(F)c(F)c(F)c(F)c1F	inactive					
8.54 to 10.7 µM (≈ 5 to 6.25 µg/mL)	COc1ccccc1C(=O)NCCO/N=C1\C[C@H]2[C@](C)(C(=O)O)CCC[C@]2(C)c2cc(Br)c(C(C)C)cc21	inactive					
10 to 20.1 µM (≈ 6.25 to 12.5 µg/mL)	CC(C)c1cc2c(cc1Br)[C@@]1(C)CCC[C@@](C)(C(=O)O)[C@@H]1C/C2=N\OCCNC(=O)c1ccccc1C(F)(F)F	inactive					
7.67 µM (≈ 5 µg/mL)	CC(C)c1cc2c(cc1Br)[C@@]1(C)CCC[C@@](C)(C(=O)O)[C@@H]1C/C2=N\OCCCNC(=O)Cc1ccccc1C(F)(F)F	inactive					
4.28 to 6.42 µM (≈ 2.5 to 3.75 µg/mL)	CCc1ccc(C(=O)NCCO/N=C2\C[C@H]3[C@](C)(C(=O)O)CCC[C@]3(C)c3cc(Br)c(C(C)C)cc32)cc1	inactive					
7.84 µM (≈ 5 µg/mL)	CC(C)c1cc2c(cc1Br)[C@@]1(C)CCC[C@@](C)(C(=O)O)[C@@H]1C/C2=N\OCCNC(=O)Cc1ccccc1C(F)(F)F	inactive					
5.88 to 7.84 µM (≈ 3.75 to 5 µg/mL)	CC(C)c1cc2c(cc1Br)[C@@]1(C)CCC[C@@](C)(C(=O)O)[C@@H]1C/C2=N\OCCNC(=O)Cc1ccc(C(F)(F)F)cc1	inactive					
13.6 to 18.2 µM (≈ 7.5 to 10 µg/mL)	CCCCCC(=O)NCCO/N=C1\C[C@H]2[C@](C)(C(=O)O)CCC[C@]2(C)c2cc(Br)c(C(C)C)cc21	inactive					
17.1 µM (≈ 10 µg/mL)	CC(C)c1cc2c(cc1Br)[C@@]1(C)CCC[C@@](C)(C(=O)O)[C@@H]1C/C2=N\OCCCNC(=O)Cc1ccccc1	inactive					
17.6 µM (≈ 10 µg/mL)	CC(C)c1cc2c(cc1Br)[C@@]1(C)CCC[C@@](C)(C(=O)O)[C@@H]1C/C2=N\OCCNC(=O)Cc1ccccc1	inactive					
18 to 22.5 µM (≈ 10 to 12.5 µg/mL)	CC(C)c1cc2c(cc1Br)[C@@]1(C)CCC[C@@](C)(C(=O)O)[C@@H]1C/C2=N\OCCNC(=O)c1ccccc1	inactive					
5.69 to 7.58 µM (≈ 3.75 to 5 µg/mL)	CC(C)c1cc2c(cc1Br)[C@@]1(C)CCC[C@@](C)(C(=O)O)[C@@H]1C/C2=N\OCCCNC(=O)c1c(F)c(F)c(F)c(F)c1F	inactive					
13.1 to 17.4 µM (≈ 7.5 to 10 µg/mL)	CC(C)c1cc2c(cc1Br)[C@@]1(C)CCC[C@@](C)(C(=O)O)[C@@H]1C/C2=N\OCCNC(=O)c1ccccc1F	inactive					
8.78 µM (≈ 5 µg/mL)	CC(C)c1cc2c(cc1Br)[C@@]1(C)CCC[C@@](C)(C(=O)O)[C@@H]1C/C2=N\OCCCNC(=O)c1ccccc1	inactive					
7.84 to 9.8 µM (≈ 5 to 6.25 µg/mL)	CC(C)c1cc2c(cc1Br)[C@@]1(C)CCC[C@@](C)(C(=O)O)[C@@H]1C/C2=N\OCCCNC(=O)c1ccccc1C(F)(F)F	inactive					
5.75 to 9.18 µM (≈ 3.13 to 5 µg/mL)	CC(C)c1cc2c(cc1Br)[C@@]1(C)CCC[C@@](C)(C(=O)O)[C@@H]1C/C2=N\OCCNC(=O)c1ccc[nH]1	inactive					
5.02 to 8.02 µM (≈ 3.13 to 5 µg/mL)	CC(C)c1cc2c(cc1Br)[C@@]1(C)CCC[C@@](C)(C(=O)O)[C@@H]1C/C2=N\OCCNC(=O)c1ccc(C(F)(F)F)cc1	inactive					
13 to 17.4 µM (≈ 7.5 to 10 µg/mL)	Cc1ccc(C(=O)NCCO/N=C2\C[C@H]3[C@](C)(C(=O)O)CCC[C@]3(C)c3cc(Br)c(C(C)C)cc32)s1	inactive					
21.9 µM (≈ 12.5 µg/mL)	CC(C)c1cc2c(cc1Br)[C@@]1(C)CCC[C@@](C)(C(=O)O)[C@@H]1C/C2=N\OCCCNC(=O)c1ccccn1	inactive					
12.5 to 16.7 µM (≈ 7.5 to 10 µg/mL)	COc1ccc(C(=O)NCCCO/N=C2\C[C@H]3[C@](C)(C(=O)O)CCC[C@]3(C)c3cc(Br)c(C(C)C)cc32)cc1	inactive					
5.86 to 7.81 µM (≈ 3.75 to 5 µg/mL)	CC(C)c1cc2c(cc1Br)[C@@]1(C)CCC[C@@](C)(C(=O)O)[C@@H]1C/C2=N\OCCNC(=O)c1cc(Br)cs1	inactive					
5.88 to 7.84 µM (≈ 3.75 to 5 µg/mL)	CC(C)c1cc2c(cc1Br)[C@@]1(C)CCC[C@@](C)(C(=O)O)[C@@H]1C/C2=N\OCCNC(=O)Cc1cccc(C(F)(F)F)c1	inactive					
17.4 µM (≈ 10 µg/mL)	CC(C)c1cc2c(cc1Br)[C@@]1(C)CCC[C@@](C)(C(=O)O)[C@@H]1C/C2=N\OCCCNC(=O)c1ccsc1	inactive					
8.51 to 10.6 µM (≈ 5 to 6.25 µg/mL)	CC(C)c1cc2c(cc1Br)[C@@]1(C)CCC[C@@](C)(C(=O)O)[C@@H]1C/C2=N\OCCCNC(=O)c1ccccc1F	inactive					
